The values below come from ChEMBL document CHEMBL1221307, “Substituted 2H-isoquinolin-1-ones as potent Rho-kinase inhibitors: part 2, optimization for blood pressure reduction in spontaneously hypertensive rats” (Bioorg Med Chem Lett, 2010).

Broadly, the AUC is the area under the concentration-time curve, a measure of exposure. Low readings indicate low exposure, high ones high exposure. Broadly, the bioavailability is dose-corrected exposure relative to a reference, in per cent. A higher bioavailability goes with good availability.

Holding throughout (assay type): ADME, organism-based
A short description of data set [1]: AUC in rat at 0.5 mg/kg, iv. On the set-up: dose 0.5 mg/kg, route intravenous. As to conditions: plasma. Put shortly:
(§1)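 Rats given 0.5 mg/kg iv and 10 mg/kg po. The iv plasma values are the mean from three rats; the po plasma values come from a single rat.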

Data set [2] can be described thus: AUC in rat at 10 mg/kg, po. Set-up: dose 10 mg/kg, route oral. The note with it: plasma. In outline:
as §1

Data set [3] is described as follows: Oral bioavailability in rat at 10 mg/kg. The note with it: in vivo. In outline:
as §1

For the compound `CN1CCC(C(=O)Nc2cc3cc[nH]c(=O)c3cc2Cl)CC1`, the area under the curve (AUC) in data set [1] came out at 127 ng·h/mL; in data set [2], 1780 ng·h/mL. Moreover, in data set [3], the bioavailability is 70%.
For `O=C(Nc1cc2cc[nH]c(=O)c2cc1Cl)C1CCNCC1` the same measures were 161 ng·h/mL, 141 ng·h/mL and 4.4%.
On to `N[C@H]1CC[C@@H](C(=O)Nc2cc3cc[nH]c(=O)c3cc2Cl)CC1`, for which the AUC came to 119 ng·h/mL in data set [1] and 338 ng·h/mL in data set [2]. Moreover, the bioavailability in data set [3] came out at 20%.
